Experimental data published in paper PMC6030940 (International Journal of Nanomedicine, 2018).
Entries after “also recorded” stand apart in the source; their conditions may differ. Each block holds one molecule with its values, some of them ahead of it.

Columns and labels:
[1] = test system: Caco-2 monolayer; conditions: previous study; cited from earlier work
[2] = test system: Pgp expression in kidney cancer cells; conditions: 5 ng/mL, 72 h; cited from earlier work
[3] = molecular target: T1, Pgp (Homo sapiens, UniProt P08183); experiment: Cellular uptake of BBR in MDCK-MDR1 cells; type: cell-based; conditions: BS20 8.1 µM, BBR 100 µM, 37°C, 90 min
T1 sequence (P08183 whole entry): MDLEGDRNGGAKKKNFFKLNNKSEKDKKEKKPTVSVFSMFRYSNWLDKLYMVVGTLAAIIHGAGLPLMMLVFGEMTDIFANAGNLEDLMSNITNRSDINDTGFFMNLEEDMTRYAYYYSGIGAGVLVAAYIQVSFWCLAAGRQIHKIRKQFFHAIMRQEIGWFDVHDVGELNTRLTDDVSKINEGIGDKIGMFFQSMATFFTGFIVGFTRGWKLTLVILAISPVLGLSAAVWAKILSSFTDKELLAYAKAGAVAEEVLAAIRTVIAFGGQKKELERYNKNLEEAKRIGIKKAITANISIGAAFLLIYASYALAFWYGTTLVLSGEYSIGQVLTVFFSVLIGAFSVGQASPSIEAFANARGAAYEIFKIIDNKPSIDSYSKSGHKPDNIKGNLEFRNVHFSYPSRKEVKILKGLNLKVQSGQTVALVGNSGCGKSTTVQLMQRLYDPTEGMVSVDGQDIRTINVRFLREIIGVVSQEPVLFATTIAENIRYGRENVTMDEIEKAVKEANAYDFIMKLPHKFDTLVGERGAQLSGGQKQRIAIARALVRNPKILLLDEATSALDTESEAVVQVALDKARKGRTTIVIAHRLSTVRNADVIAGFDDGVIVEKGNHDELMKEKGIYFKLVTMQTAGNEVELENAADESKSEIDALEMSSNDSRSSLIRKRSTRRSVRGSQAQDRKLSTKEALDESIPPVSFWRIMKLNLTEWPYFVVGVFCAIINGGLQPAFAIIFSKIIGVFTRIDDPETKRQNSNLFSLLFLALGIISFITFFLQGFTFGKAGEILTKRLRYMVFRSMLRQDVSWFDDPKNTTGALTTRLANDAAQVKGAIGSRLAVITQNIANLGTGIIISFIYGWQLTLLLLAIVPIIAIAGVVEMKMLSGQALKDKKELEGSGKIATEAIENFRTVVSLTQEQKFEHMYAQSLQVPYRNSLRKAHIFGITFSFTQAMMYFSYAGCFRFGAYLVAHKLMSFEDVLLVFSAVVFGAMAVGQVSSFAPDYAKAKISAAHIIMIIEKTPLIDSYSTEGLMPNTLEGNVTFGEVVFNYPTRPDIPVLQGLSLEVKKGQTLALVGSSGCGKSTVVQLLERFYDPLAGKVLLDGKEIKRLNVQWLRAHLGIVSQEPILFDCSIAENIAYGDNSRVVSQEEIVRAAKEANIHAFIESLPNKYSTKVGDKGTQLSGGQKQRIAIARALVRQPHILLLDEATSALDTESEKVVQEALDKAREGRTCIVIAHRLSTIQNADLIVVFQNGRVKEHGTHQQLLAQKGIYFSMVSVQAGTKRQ

[4] = molecular target: T1, Pgp; experiment: Cellular uptake of Rhodamine123 by MDCK-MDR1 cells; type: cell-based; conditions: 37°C, 90 min, Figure 2
[5] = test system: Pgp protein expression in MDCK-MDR1 cells; experiment: Cellular Pgp protein expression, Western blotting; type: cell-based; conditions: BS20 5 or 10 µM, 3 h and 24 h
[6] = test system: Pgp mRNA expression in MDCK-MDR1 cells; experiment: Pgp mRNA expression, real-time quantitative PCR; type: cell-based; conditions: normalized to GAPDH
How it was run: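 MDCK-MDR1 cells (DMEM, 10% FBS, 37°C, 5% CO2) were exposed to the test surfactant for 3 or 24 h. Total RNA was kit-extracted and reverse-transcribed with gDNA eraser. qPCR ran 95°C 30 s, then 40 cycles of 95°C 5 s and 60°C 30 s, followed by melt-curve analysis. Pgp expression was normalised to GAPDH by the 2−ΔΔCq method.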

[7] = test system: intracellular ATP in MDCK-MDR1 cells; experiment: Intracellular ATP level, ATPlite luminescence assay; type: cell-based, canine; conditions: BS20 5 or 10 µM
How it was run: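 MDCK-MDR1 cells were seeded at 1 × 10^4 cells/well, left to adhere overnight, then exposed to the test surfactant at 5 or 10 μM for 3 or 24 h. Cells were lysed by three freeze-thaw cycles in lysis reagent. Substrate reagent was added and plates rocked 10 min at room temperature. ATPlite luminescence was read on a plate reader.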

[8] = Morphology and size by scanning electron microscopy; type: physicochemical; conditions: SEM images
How it was run: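 Samples were fixed on SEM stubs with double-sided adhesive tape and coated with Au. They were imaged by scanning electron microscopy at 15 kV acceleration voltage.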

[9] = no reference given; cited from earlier work
[10] = molecular target: human Pgp membrane (Homo sapiens, UniProt P08183); experiment: Pgp ATPase activity, Pgp-Glo assay system; conditions: 37°C, 120 min
Sequence of human Pgp membrane (P08183 whole entry): as above

[11] = test system: Pgp mRNA in T84 cells; conditions: 10 µM, 72 h; cited from earlier work
[12] = has been reported; cited from earlier work
[13] = test system: MDCK-MDR1 cell monolayer; experiment: Bidirectional transport across MDCK-MDR1 cell monolayer; conditions: BBR in the presence of 10 µM verapamil
[14] = test system: P-gp (MDR1); experiment: as above; conditions: dog, MDCK-MDR1, pH 7.4
[15] = test system: Pgp; experiment: as above; conditions: dog, MDCK-MDR1, pH 7.4

Molecule: polyoxyethylene (23) lauryl ether [Brij-35]
permeation of bis(12)-hupyridone through Caco-2 monolayer [1]: significantly increase the permeation

Molecule: C/C=C1\NC(=O)[C@H]2CSSCC/C=C/[C@H](CC(=O)N[C@H](C(C)C)C(=O)N2)OC(=O)[C@H](C(C)C)NC1=O [depsipeptide]
increased expression levels of Pgp [2]: 6.3 fold

increase of cellular uptake of BBR vs BBR group [3]: 4.1 fold | size by SEM [8]: > 5 µm | stimulation of Pgp-ATPase activity vs normal control (basal level) ([10]; BS20 5 µM): 3.5 fold | stimulation of Pgp-ATPase activity vs normal control (basal level) ([10]; BS20 10 µM): 4.5 fold
Molecule: polyoxyethylene (20) stearyl ether [BS20]
effect on intracellular accumulation of Rho123 [4]: presented the most potency on increasing the intracellular accumulation of Rho123 | Pgp protein expression [5]: no significant changes in Pgp protein expression | Pgp mRNA expression ([6]; BS20 5 µM, 3 h): 0.9 fold | Pgp mRNA expression ([6]; BS20 5 µM, 24 h): 2.3 fold | Pgp mRNA expression ([6]; BS20 10 µM, 3 h): 1.4 fold | Pgp mRNA expression ([6]; BS20 10 µM, 24 h): 3.8 fold | activity of intracellular ATP ([7]; 3 h): dose-dependently inhibited; also recorded: inhibited the activity of intracellular ATP | activity of intracellular ATP ([7]; 24 h): reversed to normal level | critical micelle concentration [9]: 0.006 mM

Molecule: CC(C)CN(C[C@@H](O)[C@H](Cc1ccccc1)NC(=O)O[C@H]1CCOC1)S(=O)(=O)c1ccc(N)cc1 [amprenavir]
increase of mRNA levels of Pgp [11]: 5.1 fold

Molecule: C=C[C@H]1C[N@@]2CC[C@H]1C[C@@H]2[C@@H](O)c1ccnc2ccc(OC)cc12 [quinidine]
increase of mRNA levels of Pgp [11]: 3.8 fold

Molecule: D-α-Tocopherol polyethylene glycol 1000 succinate [TPGS]
effect on intracellular accumulation of Rho123 [4]: most powerful nonionic surfactant with the function of Pgp inhibition | critical micelle concentration [9]: 0.02 mM

size by SEM [8]: 1–2 µm | absorptive quotient (AQ) [13]: 0.344 | secretory quotient (SQ) [13]: 1.16 | efflux ratio at 120 min, 10 µM [14]: 7.12 | Papp A→B at 120 min, 10 µM [15]: 0.4 ± 0.01 ×10⁻⁶ cm/s | Papp B→A at 120 min, 10 µM [15]: 2.85 ± 0.04 ×10⁻⁶ cm/s
Molecule: COc1ccc2cc3[n+](cc2c1OC)CCc1cc2c(cc1-3)OCO2 [BBR, Berberine]
oral bioavailability [12]: < 1%
